pIC50: −log10 of the molar value. Calls of active or inactive are those of the source. No cut-off for these calls is given here. *1 amine or outer side, *2 acyl side, *3 side chain or, on linkers, in order; H or OH if unused. Where a SMILES comes first, the peptide text is derived from it. [ ]: non-standard residue; d: D form. The star is where a group is joined. Emetine(N2') = CC[C@H]1CN2CCc3cc(OC)c(OC)cc3[C@@H]2C[C@@H]1C[C@@H]1c2cc(OC)c(OC)cc2CCN1*; PABC = O=C(OCc1ccc(N[*:1])cc1)[*:2]
What was measured:
Mus musculus [1] = assay: Toxicity in Balb/C mouse assessed as death at 16 mg/kg, iv up to 1 min; type: organism-based; settings: in vivo
Method in brief: (§1)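 Male Balb/c mice, eight weeks old, about 25 g. Single IV bolus of 200 μL, doses ranging from 8 to 100 mg/kg, in 1% DMSO/saline or 10% cremophor/saline; vehicle-only controls. Each dose tested in triplicate. Mice watched for convulsions, death and behaviour after injection to set the maximum tolerated dose.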

Mus musculus [2] = assay: Toxicity in Balb/C mouse assessed as convulsion at 16 mg/kg, iv up to 1 min; type: organism-based; settings: in vivo; method in brief: as §1
[3] = Toxicity in iv dosed Balb/C mouse; type: organism-based; settings: in vivo; method in brief: as §1
Mus musculus [4] = assay: Toxicity in Balb/C mouse assessed as mortality at >100 mg/kg, iv; type: organism-based; settings: in vivo; method in brief: as §1
Mus musculus [5] = assay: Toxicity in Balb/C mouse assessed as change in behavior at >100 mg/kg, iv; type: organism-based; settings: in vivo; method in brief: as §1
CWR22R = assay: Antiproliferative activity against human CWR22Rv1 cells expressing PSA after 3 days by MTT assay; type: functional, cell-based; settings: for pIC50: 22Rv1, 72 h
Method in brief: (§2)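 LNCaP seeded at 5 × 10^3 cells/well; PC3, CWR22Rv1 and MDA-MB-231 at 2.5 × 10^3. The first three were grown in RPMI and MDA-MB-231 in DMEM, each with 10% FBS. After 24 h attachment, cells got final 10, 50, 100, 1000 or 10,000 nM (0.1% DMSO) in eight replicates. Viable cells by MTT on day 0, 3 and 5, A570 corrected at 650 nm. Experiments run at least twice.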

[6] = biological target: T1, Prostate-specific antigen (Homo sapiens, UniProt P07288); assay: (§3) Prodrug activation in human plasma assessed as human PSA mediated 4-((S)-2-((S)-2-Amino-3-hydroxypropanamido)-4-methylpentanamido)benzyl(R)-1-(((2R,3R,11bS)-3-ethyl-9,10-dimethoxy-1,3,4,6,7,11b-hexahydro-2H-pyrido[2,1-a]isoquinolin-2-yl)methyl)-6,7-dimethoxy-3,4-dihydroisoquinoline-2(1H)-carboxylate formation at 200 uM after 48 hrs by HPLC-MS analysis
T1 sequence (P07288 whole entry): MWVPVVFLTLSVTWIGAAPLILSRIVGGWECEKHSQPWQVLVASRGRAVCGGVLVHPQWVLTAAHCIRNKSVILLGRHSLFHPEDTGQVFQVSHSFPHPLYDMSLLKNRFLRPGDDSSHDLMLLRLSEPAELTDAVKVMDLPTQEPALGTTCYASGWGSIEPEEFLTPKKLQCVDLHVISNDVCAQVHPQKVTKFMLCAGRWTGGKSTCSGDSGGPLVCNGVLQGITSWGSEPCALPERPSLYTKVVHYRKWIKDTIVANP

[7] = Prodrug activation assessed as emetine formation at […] in presence of 10% FBS after 5 days by HPLC-MS analysis; settings: cattle, 120 h
Method in brief: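 No enzyme added. 10 mM DMSO stock diluted to 200 μM final (2% DMSO) in PBS, 10% FBS in PBS, or conditioned RPMI (supernatant of LNCaP culture grown to about 95% confluency). Shaken at 37 °C, quenched with cold acetonitrile, centrifuged, supernatant analysed by reversed-phase C18 HPLC (215/285 nm) and ESI-MS.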

PC-3 [8] = assay: Antiproliferative activity against human PC3 cells after 3 days by MTT assay; type: functional, cell-based; method in brief: as §2
LNCaP [9] = assay: Antiproliferative activity against human LNCAP cells expressing PSA after 3 days by MTT assay; type: functional, cell-based; method in brief: as §2
Mus musculus [10] = assay: Toxicity in Balb/C mouse assessed as convulsion at >25 mg/kg, iv after 1 min; type: organism-based; settings: in vivo; method in brief: as §1
[11] = biological target: T1, Prostate-specific antigen; assay: as §3, with “activation” for “activation in human plasma”, “formation” for “formation at 200 uM after 48 hrs”; settings: TDE = time-dependent effect
Method in brief: (§4)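 10 mM DMSO stock diluted to 200 μM final in PSA buffer (50 mM Tris·HCl, 100 mM NaCl, pH 7.4) with purified PSA at 20 μg/mL final and 2% DMSO. Shaken at 37 °C. Aliquots taken at time points, quenched with cold acetonitrile, held on ice, centrifuged, then analysed by reversed-phase C18 HPLC (215/285 nm) and mass spectrometry.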

[12] = biological target: T1, Prostate-specific antigen; assay: Prodrug activation in human plasma assessed as human PSA mediated emetine formation at 200 uM after 48 hrs by HPLC-MS analysis
Mus musculus [13] = assay: Toxicity in Balb/C mouse assessed death at >32 mg/kg, iv; type: organism-based; settings: in vivo
MDA-MB-231 = assay: Antiproliferative activity against human MDA-MB-231 cells at 50 to 10000 nM after 3 days by MTT assay; type: functional, cell-based; method in brief: as §2
PC-3 [14] = assay: Antiproliferative activity against human PC3 cells at 50 to 10000 nM after 3 days by MTT assay; type: functional, cell-based; method in brief: as §2
[15] = biological target: T1, Prostate-specific antigen; assay: Prodrug activation assessed as human PSA-mediated 4-((S)-1-(L-Alanyl)pyrrolidine-2-carboxamido)benzyl (R)-1-(((2R,3R,11bS)-3-ethyl-9,10-dimethoxy-1,3,4,6,7,11b-hexahydro-2Hpyrido[2,1-a]isoquinolin-2-yl)methyl)-6,7-dimethoxy-3,4-dihydroisoquinoline-2(1H)-carboxylate formation measured over 24 hrs by LC-MS analysis; method in brief: as §4
Mus musculus [16] = assay: Toxicity in Balb/C mouse assessed as convulsions at >25 mg/kg, iv; type: organism-based; settings: in vivo; method in brief: as §1
LNCaP [17] = assay: Potency index, ratio of emetine IC50 to compound IC50 for human LNCAP cells expressing PSA; type: functional
Mus musculus [18] = assay: Toxicity in Balb/C mouse at 32 mg/kg, iv; type: organism-based; settings: in vivo

In the case of CC[C@H]1CN2CCc3cc(OC)c(OC)cc3[C@@H]2C[C@@H]1C[C@@H]1c2cc(OC)c(OC)cc2CCN1C(=O)[C@@H]1CCCN1C(=O)[C@H](C)N, the Activity (Mus musculus [1]) was “Toxic” and the Activity (Mus musculus [2]) was “Toxic”.

For CC[C@H]1CN2CCc3cc(OC)c(OC)cc3[C@@H]2C[C@@H]1C[C@@H]1c2cc(OC)c(OC)cc2CCN1C(=O)/C=C(/C)C(=O)O, the MTD [3] was greater than 100 mg/kg, the Activity (Mus musculus [4]) was “Non-Toxic” and the Activity (Mus musculus [5]) was “Non-Toxic”.

For CC[C@H]1CN2CCc3cc(OC)c(OC)cc3[C@@H]2C[C@@H]1C[C@@H]1c2cc(OC)c(OC)cc2CCN1C(=O)OCc1ccc(NC(=O)[C@H](CC(C)C)NC(=O)[C@H](CO)NC(=O)[C@H](CCC(N)=O)NC(=O)[C@H](CC(C)C)NC(=O)[C@H](CCCCN)NC(=O)[C@H](CO)NC(=O)[C@H](CO)NC(=O)[C@H](Cc2cnc[nH]2)NC(C)=O)cc1 (Ac-HSSKLQSL[PABC]-{Emetine(N2')}), the Activity (CWR22R) was “Dose-dependent effect”, the pIC50 (CWR22R) was 7.12 and the Drug metabolism [6] was “Metabolite_Notdetected”. The Drug metabolism [7] was “Metabolite_Notdetected”, the Activity (PC-3 [8]) was “Dose-dependent effect” and the pIC50 (PC-3 [8]; PC-3, 72 h) was 6.27. The MTD [3] was 25 mg/kg, the Activity (LNCaP [9]) was “Dose-dependent effect” and the pIC50 (LNCaP [9]; 72 h) was 7.23. The Activity (Mus musculus [10]) was “Toxic”, the Drug metabolism [11] was “Tde” and the Drug metabolism [12] was “Metabolite_Notdetected”.

For CC[C@H]1CN2CCc3cc(OC)c(OC)cc3[C@@H]2C[C@@H]1C[C@@H]1c2cc(OC)c(OC)cc2CCN1C(=O)OCc1ccc(NC(=O)[C@@H]2CCCN2C(=O)[C@H](C)N)cc1, the Activity (Mus musculus [13]) was “Toxic” and the MTD [3] was 32 mg/kg.

For CC[C@H]1CN2CCc3cc(OC)c(OC)cc3[C@@H]2C[C@@H]1C[C@H]1NCCc2cc(OC)c(OC)cc21 [EMETINE], the pIC50 (CWR22R) was 7.51, the Activity (Mus musculus [1]) was “Toxic” and the Activity (MDA-MB-231) was “Active”. The MTD [3] was 8 mg/kg, the Activity (PC-3 [14]) was “Active” and the Activity (Mus musculus [2]) was “Toxic”.

With CC[C@H]1CN2CCc3cc(OC)c(OC)cc3[C@@H]2C[C@@H]1C[C@@H]1c2cc(OC)c(OC)cc2CCN1C(=O)/C=C(/CC(=O)O)C(=O)O the MTD [3] was greater than 100 mg/kg, the Activity (Mus musculus [4]) was “Non-Toxic” and the Activity (Mus musculus [5]) was “Non-Toxic”.

With CC[C@H]1CN2CCc3cc(OC)c(OC)cc3[C@@H]2C[C@@H]1C[C@@H]1c2cc(OC)c(OC)cc2CCN1C(=O)OCc1ccc(NC(=O)[C@@H]2CCCN2C(=O)[C@H](C)NC(=O)[C@H](CCC(N)=O)NC(=O)[C@H](CC(C)C)NC(=O)[C@H](CCCCN)NC(=O)[C@H](CO)NC(=O)[C@H](CO)NC(=O)[C@H](Cc2cnc[nH]2)NC(C)=O)cc1 (Ac-HSSKLQAP[PABC]-{Emetine(N2')}) the Drug metabolism [15] was “Metabolite_Notdetected”, the Activity (MDA-MB-231) was “Active” and the Activity (Mus musculus [16]) was “Toxic”. For the same compound, the Activity (PC-3 [14]) was “Active” and the “Ratio IC50” value (LNCaP [17]) was 24.

With CC[C@H]1CN2CCc3cc(OC)c(OC)cc3[C@@H]2C[C@@H]1C[C@@H]1c2cc(OC)c(OC)cc2CCN1C(=O)/C(C)=C(/C)C(=O)O the Activity (Mus musculus [18]) was “Toxic”.
